Source: PubChem BioAssay (Sanford-Burnham Center for Chemical Genomics)
A selection: hits, their analogues and other compounds. The true share with any hit is near 2.9%.
SENP8 block-1: human SENP8 protease inhibitors, primary screen, biochemical, fluorescence, Nedd8 protein substrate, uHTS; inhibition, % at 20 µM; AID 602440, 2012; recombinant SENP8; 0.64% of 360,000 active; Sentrin-specific protease 8 (Homo sapiens), Q96LD8; in the data active = inhibition mostly above about 40%, no sharp cut-off; inactive = mostly below about 27%
Target sequence (Q96LD8 whole entry, looked up): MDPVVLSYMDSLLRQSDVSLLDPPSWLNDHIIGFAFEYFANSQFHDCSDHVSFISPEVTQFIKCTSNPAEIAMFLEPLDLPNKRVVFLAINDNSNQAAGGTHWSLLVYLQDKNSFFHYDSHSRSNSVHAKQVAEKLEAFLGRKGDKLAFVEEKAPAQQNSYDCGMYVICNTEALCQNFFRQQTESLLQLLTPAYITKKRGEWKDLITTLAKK
Apaf1 inhib: inhibitors of human Apaf-1 apoptosome, primary screen, biochemical, DEVD-Rh110 fluorescence, uHTS. inhibition, % at 20 µM. 0.71% of 330,000 active. Apoptotic protease-activating factor 1 (Homo sapiens), O14727. reconstituted apoptosome caspase-3 activity; active = inhibition of at least 40% at 20 µM
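Material: reconstituted apoptosome with Apaf-1, cytochrome c, caspase-9, procaspase-3, dATP / Buffer or medium: pH 7.5 Hepes buffer with CHAPS, BSA, DTT / Also added: cytochrome c with DEVD-Rh110 / Schedule: compound with Apaf-1, dATP, procaspase-3 30 min, then 50 min reaction, room temperature / Technique: rhodamine 110 fluorescence at Ex 480/Em 540 nm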
SENP1 inh: human SENP1 catalytic domain inhibitors, primary screen, biochemical, FRET, uHTS; recombinant SENP1 catalytic domain, CyPet-SUMO1-YPet FRET cleavage; inhibition, % at 10 µM; 0.21% of 360,000 active; AID 624204, 2012;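 active = inhibition at least 30% at 10 µM, raw YFP signal under a set limit, fluorescence ratio 0.5 to 1.5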
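Material: hSENP1 catalytic domain, recombinant; medium: Tris pH 8 with BME, BSA, NP40 and catalase; compound: single concentration of 10 µM compound, 0.5% DMSO final; technique: FRET read of cyan and yellow fluorescence; timing: 50 min enzyme reaction, room temperature, light-protected; reagent: SFCypet-SUMO1-SFYpet substrate at 25 nM; control set: no-enzyme low, enzyme-DMSO high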
SENP6 block: SENP6 protease inhibitors, primary screen, biochemical, luminescence, uHTS; Sentrin-specific protease 6 (Homo sapiens), Q9GZR1; Recombinant SENP6 catalytic domain, aminoluciferin luminescence; inhibition, % at 10 µM; 1.8% of 330,000 active; AID 2599, 2010;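 active = inhibition above about 50% at the single tested dose, limit read from the data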
Target sequence (Q9GZR1 628-1112 limits assumed): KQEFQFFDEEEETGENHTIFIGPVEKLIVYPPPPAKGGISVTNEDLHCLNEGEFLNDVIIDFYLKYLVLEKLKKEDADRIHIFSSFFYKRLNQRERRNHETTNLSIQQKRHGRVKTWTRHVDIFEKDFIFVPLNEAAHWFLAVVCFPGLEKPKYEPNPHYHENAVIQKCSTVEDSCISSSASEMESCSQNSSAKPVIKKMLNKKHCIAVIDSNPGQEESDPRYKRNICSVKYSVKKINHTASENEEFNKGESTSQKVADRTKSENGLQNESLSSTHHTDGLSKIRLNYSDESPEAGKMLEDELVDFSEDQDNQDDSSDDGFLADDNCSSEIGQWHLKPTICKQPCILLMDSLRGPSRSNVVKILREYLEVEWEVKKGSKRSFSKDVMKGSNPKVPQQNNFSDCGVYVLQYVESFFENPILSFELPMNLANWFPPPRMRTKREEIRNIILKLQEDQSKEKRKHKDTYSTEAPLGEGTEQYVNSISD
SENP8 block-2: SENP8 protease inhibitors, primary screen, biochemical, luminescence | Sentrin-specific protease 8 (Homo sapiens), Q96LD8 | 1.2% of 330,000 active | inhibition, % at 10 µM | purified SENP8, Z-RLRGG-aminoluciferin cleavage; in the data active = inhibition above about 50%
SENP7 inh: SENP7 protease inhibitors, primary screen, biochemical, luminescence, uHTS. Sentrin-specific protease 7 (Homo sapiens), Q9BQF6. recombinant SENP7, Z-RLRGG-aminoluciferin luminescence, 40 min. inhibition, % at 5 µM. 1.5% of 330,000 active;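 active = inhibition above about 50% at the single test dose, limit read from the data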
SENP8 conf: SENP8 protease inhibitors, retest, confirmation, biochemical, luminescence, single concentration; shares compounds with SENP7 inh; AID 488912, 2010; inhibition, % at 12.5 µM; Recombinant SENP8, Z-RLRGG-aminoluciferin luminescence, 60 min; 40% of 6,200 active;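 active = mean inhibition across replicates above about 50%, limit read from the data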
SENP6 conf: SENP6 protease inhibitors, confirmation, biochemical, luminescence, single concentration. shares compounds with SENP7 inh. recombinant SENP6, Z-RLRGG-aminoluciferin luminescence. inhibition, % at 12.5 µM. 58% of 6,200 active
SENP7 conf: SENP7 protease inhibitors, retest, confirmation, biochemical, luminescence, single concentration | shares compounds with SENP7 inh | recombinant SENP7, Z-RLRGG-aminoluciferin luminescence, 40 min | inhibition, % at 12.5 µM | 69% of 6,200 active | AID 488917, 2010
Casp3 SENP sel: caspase-3 protease inhibitors, confirmation, selectivity assay for SENP inhibitor project, biochemical, single concentration; 60% of 6,200 active; inhibition, % at 12.5 µM; purified caspase-3, Z-DEVD-aminoluciferin luminescence, 60 min; shares compounds with SENP7 inh; AID 488918, 2010;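 active = mean inhibition above about 50%, limit read from the data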
Luc interf: luminescence interference (SENP counter-screen); shares compounds with SENP7 inh; Pre-incubated SENP8/Z-RLRGG-aminoluciferin, luciferase luminescence interference; inhibition, % at 12.5 µM; 39% of 6,200 active; AID 488919;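 active = mean inhibition above about 50% when retested at one dose, limit read from the data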
Apaf-1 inh conf2: Apaf-1 inhibitors, single-dose retest, confirmation, biochemical, fluorescence, DEVD-Rh110, 20 µM; 25% of 1,800 active; reconstituted apoptosome, caspase-3 DEVD-Rh110 fluorescence; AID 504614, 2011; shares compounds with Apaf1 inhib; inhibition, % at 20 µM;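 active = mean inhibition of at least 40% at 20 µM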
Rh110 quench: Rh110 fluorescence interference by putative Apaf-1 inhibitors, confirmation, artefact control for Apaf-1 inhibitor project, biochemical, 20 µM; shares compounds with Apaf1 inhib; quenched caspase reaction; activation (fluorescence interference), % at 20 µM; 1,800 tested, under 10 active; AID 504615, 2011;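 active = signal rise of 40% or more at 20 µM, treated as a fluorescence artifact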
Fluor interf inh: fluorescence interference of Apaf-1 inhibitor hits, dose response, artefact control for Apaf-1 inhibitor project. 460 tested, under 10 active. IC50, µM. fluorescence interference counterscreen, Apaf-1 assay format. shares compounds with Apaf1 inhib; call rule not given here
Each line names hits and unclear results; the compound was inactive in the other large screens (follow-up assays come after a bar, where shown); ! = repeats disagree.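 Rule for the calls, unless noted: active = mean inhibition above about 50% in the one-dose retest (limit read from the data); inactive = the rest.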

Cc1cccc(/C=N/NC(=O)C(C)Nc2cccc3ccccc23)n1 (stereo unspecified)	Apaf1 inhib 91, SENP6 block 88, SENP8 block-2 78 | SENP8 conf inactive | SENP6 conf inactive | SENP7 conf inactive | Casp3 SENP sel inactive | Luc interf inactive | Apaf-1 inh conf2 inactive | Rh110 quench inactive
O=C1CCN2C=Nc3cccc4ccc1c2c34	Apaf1 inhib 43, SENP6 block 69, SENP8 block-2 59 | SENP8 conf inactive | SENP6 conf inactive | SENP7 conf inactive | Casp3 SENP sel inactive | Luc interf inactive | Apaf-1 inh conf2 inactive | Rh110 quench inactive
CC1=NN(c2ccc(C(=O)O)cc2)C(=O)CC1	none
O=C(NCc1ccc(Cl)cc1Cl)Nc1nc([C@@H]2O[C@H](CO)[C@@H](O)[C@H](O)[C@H]2O)cs1	none (no result: Apaf1 inhib, SENP6 block, SENP8 block-2, SENP7 inh)
CCOC(=O)C1=C[C@@H](C(C)(C)C)N(S(=O)(=O)c2ccc(C)cc2)[C@H]1c1ccc(F)cc1	none (no result: Apaf1 inhib, SENP6 block, SENP8 block-2, SENP7 inh)
Cc1ccc(C(=O)N/C(=C\c2ccc(-c3ccccc3[N+](=O)[O-])o2)C(=O)NCCCN(C)C)cc1	Apaf1 inhib 56, SENP6 block 50 | SENP8 conf inactive | SENP6 conf inactive | SENP7 conf inactive | Casp3 SENP sel inactive | Luc interf inactive | Apaf-1 inh conf2 46 | Rh110 quench inactive | Fluor interf inh inactive
Cc1cc(NS(=O)(=O)c2ccc(NC(=O)C(c3ccccc3)c3ccccc3)cc2)no1	none
CCN(CC)c1nc(N)c2c(N)nc(OC)cc2c1C#N	Apaf1 inhib 46, SENP6 block 76, SENP8 block-2 51 | SENP8 conf inactive | SENP6 conf inactive | SENP7 conf inactive | Casp3 SENP sel inactive | Luc interf inactive | Apaf-1 inh conf2 inactive | Rh110 quench inactive
N#Cc1c(N2CCCC(O)C2)nc(N)c2c(N)nc3c(c12)CC(=O)N3C12CC3CC(CC(C3)C1)C2 (stereo unspecified)	Apaf1 inhib 98, SENP6 block 96, SENP8 block-2 97, SENP7 inh 64 | SENP8 conf inactive | SENP6 conf inactive | SENP7 conf inactive | Casp3 SENP sel inactive | Luc interf inactive | Apaf-1 inh conf2 44 | Rh110 quench inactive | Fluor interf inh inactive
S=c1nc2ccccc2c2nc(-c3ccccc3Br)[nH]n12	none
CCOC(=O)CNc1ccc2c(c1)OCO2	Apaf1 inhib 40, SENP6 block 59 | SENP8 conf inactive | SENP6 conf inactive | SENP7 conf inactive | Casp3 SENP sel inactive | Luc interf inactive | Apaf-1 inh conf2 inactive | Rh110 quench inactive
COc1cccc(N(CC(=O)NC2CCCCC2)C(=O)CCC(=O)Nc2nccs2)c1	none
CCNC(=S)NNC(=O)c1cc(-c2cccnc2)nc2ccccc12	none
COc1ccc(Br)cc1/C=N/NC(=O)c1cc(Br)ccc1O	none (no result: SENP8 block-1, SENP1 inh)
Cn1c(CNc2ccccc2O)nc2ccccc21	none
O=C(Nc1ccccc1C(=O)Nc1ccc(F)cc1)c1ccco1	none
CCN(CC)S(=O)(=O)c1ccc(O)c(C(=O)OCC(=O)NC23CC4CC(CC(C4)C2)C3)c1	none
COC(=O)c1ccccc1NC1=C/C(=N\S(=O)(=O)c2cccs2)c2ccccc2C1=O	SENP8 block-1 53!, Apaf1 inhib 92, SENP6 block 63, SENP8 block-2 89, SENP7 inh 52 | SENP8 conf inactive | SENP6 conf 64 | SENP7 conf inactive | Casp3 SENP sel inactive | Luc interf inactive | Apaf-1 inh conf2 94 | Rh110 quench inactive | Fluor interf inh inactive
COc1cccc(-c2ccccc2C2=CC(=O)CC(C)(C)C2=O)c1	none (no result: Apaf1 inhib, SENP6 block, SENP8 block-2, SENP7 inh)
O=C1C(Cl)=C(N2CCC(C(=O)O)CC2)C(=O)c2ccccc21	Apaf1 inhib 75, SENP6 block 63 | SENP8 conf 56 | SENP6 conf 71 | SENP7 conf inactive | Casp3 SENP sel inactive | Luc interf inactive | Apaf-1 inh conf2 53 | Rh110 quench inactive | Fluor interf inh inactive
COc1cc([N+](=O)[O-])cc(/C=N/NC(=O)C(C)Nc2cccc3ccccc23)c1O (stereo unspecified)	Apaf1 inhib 93, SENP6 block 68 | SENP8 conf inactive | SENP6 conf inactive | SENP7 conf inactive | Casp3 SENP sel inactive | Luc interf inactive | Apaf-1 inh conf2 inactive | Rh110 quench inactive
COc1cc(C2C(C(=O)c3ccc(C)o3)=C(O)C(=O)N2CCCn2ccnc2)cc(OC)c1OC (stereo unspecified)	none
